ChEMBL document CHEMBL5346932, “Structure-activity relationships of actively FhuE transported rifabutin derivatives with potent activity against Acinetobacter baumannii” (Eur J Med Chem, 2023)
In brackets after ≈: the same amount, converted by molar mass. Activity calls are given as the source filed them. No cut-off for these calls is given here.

Tests used:
[1] = system: Acinetobacter baumannii; assay: Antibacterial activity against Acinetobacter baumannii HUMC1 cultured in RPMI 1640 medium supplemented with 10% FCS assessed as bacterial growth inhibition incubated for 20 hrs by CLSI based microbroth dilution method; format: functional; details: Acinetobacter baumannii
Method in brief: (§1)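 CLSI broth microdilution in RPMI 1640 + 10% FCS in place of CAMHB. Compounds in 2-fold dilution series; inoculum 5×10^5 CFU/mL. Plates held static at 35 °C for 20 h. MIC read visually as the lowest concentration with no visible growth. […] is the reciprocal of this MIC.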

[2] = Inhibition of transcription in Acinetobacter baumannii HUMC1 using pVT784 as reporter plasmid preincubated for 30 mins followed by reporter plasmid addition and measured after 60 mins by Nano-Glo luciferase assay; format: functional
Method in brief: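 Cell-free transcription/translation used A. baumannii HUMC1 extract at 1.2 mg/mL, with extract from 2xYT+P culture after a run-off step and dialysis at pH 8.2. Compound was preincubated with extract for 30 min on ice. Reporter plasmid (0.5 nM) was then added and luminescence read after 60 min at 25 °C. Compounds were tested at 8 to 0.002 mg/L in triplicate. IC50 was fit from no-compound-normalized signal.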

[3] = Drug accumulation in Acinetobacter baumannii HUMC1 cultured in iron-limited RPMI medium supplemented with 10% FCS measured per 5 ml of culture medium at 0.05 uM incubated for 10 mins by LC-MS/MS analysis; format: ADME
Method in brief: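 5 mL of suspension was dosed from DMSO stocks (0.002–5 mM) and shaken at 150 rpm for 10 min at 37 °C. Cells were pelleted, washed, and lysed (sucrose/EDTA). LC-MS/MS MRM quantitation used caffeine-normalized standard curves in spiked lysate. Reported as amount per 5 mL; n≥2 independent replicates.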

[4] = system: Acinetobacter baumannii; assay: Antibacterial activity against Acinetobacter baumannii HUMC1 cultured in iron-limited RPMI medium supplemented with 10% FCS assessed as inverse MIC incubated for 20 hrs by CLSI based microbroth dilution method; format: functional; method in brief: as §1
[5] = system: Staphylococcus aureus; assay: Antibacterial activity against Staphylococcus aureus USA300 UAMS-1625 assessed as fold reduction in MIC incubated for 20 hrs by CLSI based microbroth dilution method relative to rifabutin; format: functional
Method in brief: (§2)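 CLSI broth microdilution in CAMHB against S. aureus USA300 UAMS-1625. Compounds in 2-fold dilution series; inoculum 5×10^5 CFU/mL. Incubated without shaking at 35 °C for 20 h. MIC read visually as the lowest concentration preventing visible growth. Fold changes are relative to the rifabutin MIC.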

[6] = system: Staphylococcus aureus; assay: Antibacterial activity against Staphylococcus aureus USA300 UAMS-1625 assessed as fold increase in MIC incubated for 20 hrs by CLSI based microbroth dilution method relative to rifabutin; format: functional; method in brief: as §2
[7] = system: Acinetobacter baumannii; assay: Antibacterial activity against Acinetobacter baumannii HUMC1 harboring RpoB H535C mutant assessed as bacterial growth inhibition incubated for 20 hrs by CLSI based microbroth dilution method; format: functional
Method in brief: (§3)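 Microbroth dilution per CLSI in RPMI 1640 + 10% FCS (in place of CAMHB). Compounds as 2-fold serial dilutions; inoculum 5×10^5 CFU/mL of previously described HUMC1-derived mutant strains. Incubated static at 35 °C for 20 h. MIC read visually as lowest concentration preventing visible growth.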

[8] = system: Acinetobacter baumannii; assay: Antibacterial activity against Acinetobacter baumannii HUMC1 harboring RpoB H535Q mutant assessed as fold reduction in MIC incubated for 20 hrs by CLSI based microbroth dilution method relative to rifabutin; format: functional
[9] = system: Acinetobacter baumannii; assay: Antibacterial activity against Acinetobacter baumannii HUMC1 harboring RpoB H535Q mutant assessed as bacterial growth inhibition incubated for 20 hrs by CLSI based microbroth dilution method; format: functional; method in brief: as §3
[10] = system: Acinetobacter baumannii; assay: Antibacterial activity against Acinetobacter baumannii HUMC1 harboring FhuE deletion mutant assessed as bacterial growth inhibition incubated for 20 hrs by CLSI based microbroth dilution method; format: functional; method in brief: as §3
[11] = system: Acinetobacter baumannii; assay: Antibacterial activity against Acinetobacter baumannii HUMC1 harboring RpoB H535C mutant assessed as fold reduction in MIC incubated for 20 hrs by CLSI based microbroth dilution method relative to rifabutin; format: functional
[12] = system: Staphylococcus aureus; assay: Antibacterial activity against Staphylococcus aureus USA300 UAMS-1625 assessed as bacterial growth inhibition incubated for 20 hrs by CLSI based microbroth dilution method; format: functional; method in brief: as §2

SMILES | IC50 [2] [µg/mL] | 1/MIC [4] [L/mg] | MIC ([1]; HUMC1, 20 h, read-out: MIC) [µg/mL] | fold change (FC) [5] | MIC [10] [µg/mL] | also measured
CO[C@H]1/C=C/O[C@@]2(C)Oc3c(C)c(O)c4c(O)c(c(/C=N/N5CCN(C)CC5)c(O)c4c3C2=O)NC(=O)/C(C)=C\C=C\[C@H](C)[C@H](O)[C@@H](C)[C@@H](O)[C@@H](C)[C@H](OC(C)=O)[C@@H]1C [RIFAMPIN] | 0.07 (≈ 0.0851 µM) | 0.25 | – | – | – | MIC ([1]; HUMC1, read-out: MIC): 4 µg/mL (≈ 4.86 µM); Drug uptake ([3]; BLD = below limit of detection): Bld
CO[C@H]1/C=C/O[C@@]2(C)Oc3c(C)c(O)c4c(c3C2=O)C2=NC3(CCN(C5CCCC5)CC3)NC2=C(NC(=O)/C(C)=C\C=C\[C@H](C)[C@H](O)[C@@H](C)[C@@H](O)[C@@H](C)[C@H](OC(C)=O)[C@@H]1C)C4=O (stereo in doubt; form 1) | – | – | ≤ 0.002 | 2 | – | –
CO[C@H]1/C=C/O[C@@]2(C)Oc3c(C)c(O)c4c(c3C2=O)C2=NC3(CCN(C5CCCCC5)CC3)NC2=C(NC(=O)/C(C)=C\C=C\[C@H](C)[C@H](O)[C@@H](C)[C@@H](O)[C@@H](C)[C@H](OC(C)=O)[C@@H]1C)C4=O | – | – | 0.016 (≈ 0.0183 µM) | – | – | fold change (FC) [6]: 2
CCC(C)(C)N1CCC2(CC1)N=C1C(=C3NC(=O)/C(C)=C\C=C\[C@H](C)[C@H](O)[C@@H](C)[C@@H](O)[C@@H](C)[C@H](OC(C)=O)[C@H](C)[C@@H](OC)/C=C/O[C@@]4(C)Oc5c(C)c(O)c(c1c5C4=O)C3=O)N2 | – | – | 0.008 (≈ 0.00929 µM) | 2 | – | –
CO[C@H]1/C=C/O[C@@]2(C)Oc3c(C)c(O)c4c(c3C2=O)C2=NC3(CCN(CC5CCCC5)CC3)NC2=C(NC(=O)/C(C)=C\C=C\[C@H](C)[C@H](O)[C@@H](C)[C@@H](O)[C@@H](C)[C@H](OC(C)=O)[C@@H]1C)C4=O | – | – | 0.016 (≈ 0.0183 µM) | – | – | fold change (FC) [6]: 2
CO[C@H]1/C=C/O[C@@]2(C)Oc3c(C)c(O)c4c(c3C2=O)C2=NC3(CCN(C)CC3)NC2=C(NC(=O)/C(C)=C\C=C\[C@H](C)[C@H](O)[C@@H](C)[C@@H](O)[C@@H](C)[C@H](OC(C)=O)[C@@H]1C)C4=O | – | – | 0.016 (≈ 0.0199 µM) | 2 | – | –
CO[C@H]1/C=C/O[C@@]2(C)Oc3c(C)c(O)c4c(c3C2=O)C2=NC3(CCN(C5CC5)CC3)NC2=C(NC(=O)/C(C)=C\C=C\[C@H](C)[C@H](O)[C@@H](C)[C@@H](O)[C@@H](C)[C@H](OC(C)=O)[C@@H]1C)C4=O (stereo in doubt; form 1) | 0.12 (≈ 0.144 µM) | 1000 | ≤ 0.002 | 2 | 0.5 (≈ 0.602 µM) | MIC [7]: 0.004 µg/mL (≈ 0.00481 µM); fold change (FC) [8]: 2; MIC [9]: 0.004 µg/mL (≈ 0.00481 µM); Drug uptake [3]: 24.66 pmol; fold change (FC) [11]: 2
CO[C@H]1/C=C/O[C@@]2(C)Oc3c(C)c(O)c4c(c3C2=O)C2=NC3(CCN(c5ccccc5)CC3)NC2=C(NC(=O)/C(C)=C\C=C\[C@H](C)[C@H](O)[C@@H](C)[C@@H](O)[C@@H](C)[C@H](OC(C)=O)[C@@H]1C)C4=O | – | – | 0.125 (≈ 0.144 µM) | – | – | fold change (FC) [6]: 2
CO[C@H]1/C=C/O[C@@]2(C)Oc3c(C)c(O)c4c(c3C2=O)C2=NC3(CCN(CCC(C)C)CC3)NC2=C(NC(=O)/C(C)=C\C=C\[C@H](C)[C@H](O)[C@@H](C)[C@@H](O)[C@@H](C)[C@H](OC(C)=O)[C@@H]1C)C4=O | – | – | 0.016 (≈ 0.0186 µM) | – | 0.5 (≈ 0.581 µM) | Activity [12]: Active
CO[C@H]1/C=C/O[C@@]2(C)Oc3c(C)c(O)c4c(c3C2=O)C2=NC3(CCNCC3)NC2=C(NC(=O)/C(C)=C\C=C\[C@H](C)[C@H](O)[C@@H](C)[C@@H](O)[C@@H](C)[C@H](OC(C)=O)[C@@H]1C)C4=O | 0.05 (≈ 0.0632 µM) | 4 | 0.25 (≈ 0.316 µM) | – | 0.5 (≈ 0.632 µM) | MIC [7]: 1 µg/mL (≈ 1.26 µM); MIC [9]: 1 µg/mL (≈ 1.26 µM); Drug uptake [3]: 0.47 pmol; fold change (FC) [6]: 2
CO[C@H]1/C=C/O[C@@]2(C)Oc3c(C)c(O)c4c(c3C2=O)C2=NC3(CCN(C(C)C)CC3)NC2=C(NC(=O)/C(C)=C\C=C\[C@H](C)[C@H](O)[C@@H](C)[C@@H](O)[C@@H](C)[C@H](OC(C)=O)[C@@H]1C)C4=O | – | – | 0.002 (≈ 0.0024 µM) | 2 | 0.5 (≈ 0.6 µM) | –
CCN1CCC2(CC1)N=C1C(=C3NC(=O)/C(C)=C\C=C\[C@H](C)[C@H](O)[C@@H](C)[C@@H](O)[C@@H](C)[C@H](OC(C)=O)[C@H](C)[C@@H](OC)/C=C/O[C@@]4(C)Oc5c(C)c(O)c(c1c5C4=O)C3=O)N2 | – | – | 0.004 (≈ 0.00488 µM) | 2 | – | –
CO[C@H]1/C=C/O[C@@]2(C)Oc3c(C)c(O)c4c(c3C2=O)C2=NC3(CCN(CCC(C)(C)C)CC3)NC2=C(NC(=O)/C(C)=C\C=C\[C@H](C)[C@H](O)[C@@H](C)[C@@H](O)[C@@H](C)[C@H](OC(C)=O)[C@@H]1C)C4=O | 0.17 (≈ 0.194 µM) | 16.67 | 0.06 (≈ 0.0686 µM) | 2 | 0.5 (≈ 0.571 µM) | MIC [7]: 1 µg/mL (≈ 1.14 µM); MIC [9]: 1 µg/mL (≈ 1.14 µM); Drug uptake [3]: 9.55 pmol
CO[C@H]1/C=C/O[C@@]2(C)Oc3c(C)c(O)c4c(c3C2=O)C2=NC3(CCN(C(C)(C)C)CC3)NC2=C(NC(=O)/C(C)=C\C=C\[C@H](C)[C@H](O)[C@@H](C)[C@@H](O)[C@@H](C)[C@H](OC(C)=O)[C@@H]1C)C4=O | 0.06 (≈ 0.0708 µM) | 500 | 0.002 (≈ 0.00236 µM) | – | 0.5 (≈ 0.59 µM) | Activity [12]: Active; Drug uptake [3]: 32.73 pmol
